The source made the active and inactive calls. The calls are words filed in the database; no cut-off is given here.
Experiments:
[1] = system: PC-3M-luc; conditions: Homo sapiens, dose 20.0 µM, time 5.0 hrs
[2] = system: HGC-27; assay: Cytotoxicity against human HGC-27 cells assessed as inhibition of cell growth at 50 uM incubated for 72 hrs by MTS assay relative to control; format: functional
[3] = Cytotoxicity against human W1 Ovarian cancer cells assessed as inhibition of cell growth at 50 uM incubated for 72 hrs by MTT assay relative to control; format: functional
[4] = Cytotoxicity against human PC-3M-luc cells assessed as inhibition of cell growth at 50 uM incubated for 72 hrs by MTS assay relative to control; format: functional
[5] = system: MCF7; assay: Cytotoxicity against human MCF7 cells assessed as inhibition of cell growth at 50 uM incubated for 72 hrs by MTT assay relative to control; format: functional
[6] = target: T1, NAD-dependent protein deacetylase sirtuin-3, mitochondrial (Homo sapiens, UniProt Q9NTG7); assay: Inhibition of recombinant human Sirt3 (118 to 395 residues) expressed in Escherichia coli BL21 Star (DE3) using ZMAL as substrate incubated for 4 hrs in presence of NAD+ by trypsin based fluorescence analysis
T1 sequence (Q9NTG7 whole entry): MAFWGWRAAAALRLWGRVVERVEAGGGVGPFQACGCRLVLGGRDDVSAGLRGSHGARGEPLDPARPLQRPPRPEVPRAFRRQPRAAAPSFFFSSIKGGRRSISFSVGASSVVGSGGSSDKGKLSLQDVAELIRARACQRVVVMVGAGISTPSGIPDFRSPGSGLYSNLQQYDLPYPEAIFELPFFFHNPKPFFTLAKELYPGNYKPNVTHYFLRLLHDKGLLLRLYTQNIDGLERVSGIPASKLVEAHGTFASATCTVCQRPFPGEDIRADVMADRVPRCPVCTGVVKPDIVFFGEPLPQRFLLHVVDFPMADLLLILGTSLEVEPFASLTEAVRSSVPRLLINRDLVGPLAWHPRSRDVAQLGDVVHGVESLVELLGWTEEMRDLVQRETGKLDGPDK
Outline: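 Human Sirt1 (134–747) or Sirt3 (118–395) expressed in E. coli, purified by Strep-Tactin and size exclusion. Assay with ZMAL (10.5 µM final) in Tris buffer pH 8.0, 5% DMSO, at 37 °C. Started with NAD+ (500 µM final). Conversion set to 15–30%.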

[7] = target: T2, NAD-dependent protein deacetylase sirtuin-2 (Homo sapiens) (UniProt Q8IXJ6); assay: Inhibition of recombinant human Sirt2 (56 to 356 residues) expressed in Escherichia coli BL21 Star (DE3) mediated demyristoylation activity using ZMML as substrate at 10 uM incubated for 4 hrs in presence of NAD+ by trypsin based fluorescence analysis relative to control
T2 sequence (whole entry): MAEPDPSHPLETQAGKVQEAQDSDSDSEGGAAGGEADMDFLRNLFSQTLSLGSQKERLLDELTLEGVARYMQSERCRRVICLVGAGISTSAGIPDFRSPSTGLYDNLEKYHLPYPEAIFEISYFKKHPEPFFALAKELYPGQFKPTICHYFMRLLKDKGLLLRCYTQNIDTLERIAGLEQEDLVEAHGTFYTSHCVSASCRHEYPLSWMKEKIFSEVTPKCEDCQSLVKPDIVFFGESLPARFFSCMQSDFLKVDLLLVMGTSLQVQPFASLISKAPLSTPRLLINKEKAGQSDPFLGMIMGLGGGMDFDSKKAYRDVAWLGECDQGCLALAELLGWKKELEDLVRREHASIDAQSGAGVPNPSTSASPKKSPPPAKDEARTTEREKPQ

| IC50 [6] | inhibition [7] | SMILES | inhibition [1] | inhibition at 50 µM [2] | inhibition at 50 µM [3] | inhibition at 50 µM [4] | inhibition at 50 µM [5] |
| --- | --- | --- | --- | --- | --- | --- | --- |
| – | – | Cc1cc(C)nc(SCC(=O)Nc2ncc(Cc3cccc(OCc4cn(CCOCCOCCOCCOCCC(=O)Nc5ccc(C(=O)NCc6ccc(C(=O)NO)cc6)cc5)nn4)c3)s2)n1 | Active | < 20% | < 20% | < 20% | < 20% |
| > 100 µM | – | COCCn1cc(COc2cccc(Cc3cnc(NC(=O)CSc4nc(C)cc(C)n4)s3)c2)nn1 | – | – | – | – | – |
| – | – | Cc1cc(C)nc(SCC(=O)Nc2ncc(Cc3cccc(OCc4cn(Cc5ccccc5)nn4)c3)s2)n1 | – | – | – | < 20% | – |
| – | 18% | O=C(CCCCCCC(=O)Nc1ccccc1)NO | – | – | – | – | – |
| – | – | Cc1cc(C)nc(SCC(=O)Nc2ncc(Cc3cccc(OCc4cn(CCOCCOCCOCCOCCC(=O)Nc5ccc(C(=O)NCCCCCCC(=O)NO)cc5)nn4)c3)s2)n1 | Active | – | < 20% | < 20% | < 20% |
| – | – | Cc1cc(C)nc(SCC(=O)Nc2ncc(Cc3cccc(OCc4cn(CCOCCOCCOCCOCCOCCOCCOCCOCCOCCOCCC(=O)Nc5ccc(C(=O)NCc6ccc(C(=O)NO)cc6)cc5)nn4)c3)s2)n1 | Active | < 20% | < 20% | < 20% | < 20% |

— ChEMBL document CHEMBL5370658, “Development of First-in-Class Dual Sirt2/HDAC6 Inhibitors as Molecular Tools for Dual Inhibition of Tubulin Deacetylation” (J Med Chem, 2023)
